{"source": "ChEMBL document CHEMBL3091366", "about": "“New 5-Aryl-1H-imidazoles display in vitro antitumor activity against apoptosis-resistant cancer models, including melanomas, through mitochondrial targeting” (J Med Chem, 2013)", "key": {"SK-MEL-28 [1]": {"test_system": "SK-MEL-28", "experiment": "Effect on oxygen consumption in human SK-MEL-28 cells at 10 uM by oxygraphic analysis", "assay_type": "functional, cell-based", "in_short": "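Compound added directly at 10 µM to the oxygraph chamber holding SKMEL-28 cells; ROUTINE respiration recorded by Clark-electrode high-resolution respirometry at 37 °C in phenol red-free DMEM with glucose 1 g/L and pyruvate 110 mg/L, with stirring.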"}, "SK-MEL-28 [2]": {"test_system": "SK-MEL-28", "experiment": "Increase in cell size of human SK-MEL-28 cells at 5 uM after 24 hrs by MitoTracker Green FM-based fluorescence microscopic analysis", "assay_type": "functional", "in_short": "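SKMEL-28 cells seeded on glass coverslips 48 h before treatment at 5 µM (3 to 48 h); two washes, mitochondria stained with 100 nM MitoTracker Green FM in phenol red-free RPMI for 30 min, rinsed twice, viewed by fluorescence microscopy. Three coverslips per condition.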"}, "Melanoma cell": {"test_system": "Melanoma cell", "experiment": "Cytotoxicity against human Melanoma cells assessed as growth inhibition after 72 hrs by MTT-based colorimetric assay", "assay_type": "functional", "in_short": "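Eleven human primary melanoma cultures treated for 72 h with the fumarate salt. Growth inhibition read by colorimetric MTT assay, with IC50 taken as 50% reduction of the cell population. Maximal concentration tested was 100 µM. Run once in sextuplicate.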"}, "T47D": {"test_system": "T47D", "experiment": "Cytotoxicity against human T47D cells assessed as residual growth at 10 uM", "assay_type": "functional"}, "PC-3": {"test_system": "PC-3", "experiment": "Cytotoxicity against human PC3 cells assessed as residual growth at 10 uM", "assay_type": "functional"}, "SN12C": {"test_system": "SN12C", "experiment": "Cytotoxicity against human SN12C cells assessed as residual growth at 10 uM", "assay_type": "functional"}, "ACHN": {"test_system": "ACHN", "experiment": "Cytotoxicity against human ACHN cells assessed as residual growth at 10 uM", "assay_type": "functional"}, "OVCAR-8": {"test_system": "OVCAR-8", "experiment": "Cytotoxicity against human OVCAR8 cells assessed as residual growth at 10 uM", "assay_type": "functional"}, "IGROV-1": {"test_system": "IGROV-1", "experiment": "Cytotoxicity against human IGROV1 cells assessed as residual growth at 10 uM", "assay_type": "functional"}, "UACC-62": {"test_system": "UACC-62", "experiment": "Cytotoxicity against human UACC62 cells assessed as residual growth at 10 uM", "assay_type": "functional"}, "SK-MEL-5": {"test_system": "SK-MEL-5", "experiment": "Cytotoxicity against human SK-MEL-5 cells assessed as residual growth at 10 uM", "assay_type": "functional"}, "[3]": {"experiment": "Cytotoxicity against human UACC257 cells assessed as residual growth at 10 uM", "assay_type": "functional, UACC-257"}, "SK-MEL-28 [4]": {"test_system": "SK-MEL-28", "experiment": "Cytotoxicity against human SK-MEL-28 cells assessed as residual growth at 10 uM", "assay_type": "functional"}, "SK-MEL-2": {"test_system": "SK-MEL-2", "experiment": "Cytotoxicity against human SK-MEL-2 cells assessed as residual growth at 10 uM", "assay_type": "functional"}, "M14": {"test_system": "M14", "experiment": "Cytotoxicity against human M14 cells assessed as residual growth at 10 uM", "assay_type": "functional"}, "Malme-3M": {"test_system": "Malme-3M", "experiment": "Cytotoxicity against human MALME-3M cells assessed as residual growth at 10 uM", "assay_type": "functional"}, "LOX IMVI": {"test_system": "LOX IMVI", "experiment": "Cytotoxicity against human LOXIMVI cells assessed as residual growth at 10 uM", "assay_type": "functional"}, "SNB-19": {"test_system": "SNB-19", "experiment": "Cytotoxicity against human SNB19 cells assessed as residual growth at 10 uM", "assay_type": "functional"}, "SF-268": {"test_system": "SF-268", "experiment": "Cytotoxicity against human SF268 cells assessed as residual growth at 10 uM", "assay_type": "functional"}, "KM12": {"test_system": "KM12", "experiment": "Cytotoxicity against human KM12 cells assessed as residual growth at 10 uM", "assay_type": "functional"}, "HCT-15": {"test_system": "HCT-15", "experiment": "Cytotoxicity against human HCT15 cells assessed as residual growth at 10 uM", "assay_type": "functional"}, "HCT-116": {"test_system": "HCT-116", "experiment": "Cytotoxicity against human HCT116 cells assessed as residual growth at 10 uM", "assay_type": "functional"}, "HCC 2998": {"test_system": "HCC 2998", "experiment": "Cytotoxicity against human HCC2998 cells assessed as residual growth at 10 uM", "assay_type": "functional"}, "COLO 205": {"test_system": "COLO 205", "experiment": "Cytotoxicity against human COLO205 cells assessed as residual growth at 10 uM", "assay_type": "functional"}, "NCI-H460": {"test_system": "NCI-H460", "experiment": "Cytotoxicity against human NCI-H460 cells assessed as residual growth at 10 uM", "assay_type": "functional"}, "NCI-H322M": {"test_system": "NCI-H322M", "experiment": "Cytotoxicity against human NCI-H322M cells assessed as residual growth at 10 uM", "assay_type": "functional"}, "NCI-H23": {"test_system": "NCI-H23", "experiment": "Cytotoxicity against human NCI-H23 cells assessed as residual growth at 10 uM", "assay_type": "functional"}, "NCI-H226": {"test_system": "NCI-H226", "experiment": "Cytotoxicity against human NCI-H226 cells assessed as residual growth at 10 uM", "assay_type": "functional"}, "HOP-92": {"test_system": "HOP-92", "experiment": "Cytotoxicity against human HOP92 cells assessed as residual growth at 10 uM", "assay_type": "functional"}, "A549": {"test_system": "A549", "experiment": "Cytotoxicity against human A549 cells assessed as residual growth at 10 uM", "assay_type": "functional"}, "MOLT-4": {"test_system": "MOLT-4", "experiment": "Cytotoxicity against human MOLT4 cells assessed as residual growth at 10 uM", "assay_type": "functional"}, "SK-MEL-28 [5]": {"test_system": "SK-MEL-28", "experiment": "Induction of apoptosis in apoptotic-resistant human SK-MEL-28 cells at 5 uM after 24 to 72 hrs by TUNEL staining-based flow cytometry", "assay_type": "functional, cell-based", "in_short": "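SKMEL-28 cells treated with 5 µM for 24, 48 and 72 h; apoptosis by TUNEL plus propidium iodide staining (APO-Direct kit) read by flow cytometry. Kit negative/positive controls, plus PC-3 cells untreated or given 1 µM narciclasine 72 h as internal controls. Quadruplicate (kit controls singlet); mean ± SEM.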"}, "SK-MEL-28 [6]": {"test_system": "SK-MEL-28", "experiment": "Cytostatic activity against apoptotic-resistant human SK-MEL-28 cells assessed as increase in cell size at 5 uM after 72 hrs by quantitative videomicroscopy", "assay_type": "functional, cell-based", "in_short": "(§1)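 SK-MEL-28 cells exposed to 5 µM for 24, 48 and 72 h. Cell cycle was read by flow cytometry with propidium iodide plus TUNEL double staining (APO-Direct kit), in quadruplicate. Videomicroscopy photographed each field every 4 min over 72 h. Global growth is cells at a time point divided by cells at time 0; the treated/control ratio gives GGR. Cell death was judged from morphology. Run twice, in triplicate and in quadruplicate.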"}, "SK-MEL-28 [7]": {"test_system": "SK-MEL-28", "experiment": "Cytotoxicity against apoptotic-resistant human SK-MEL-28 cells assessed as cell death at 5 uM after 72 hrs by quantitative videomicroscopy", "assay_type": "functional, cell-based", "in_short": "as §1"}, "[8]": {"experiment": "Cytotoxicity against HLF cells assessed as growth inhibition after 72 hrs by MTT-based colorimetric assay", "assay_type": "cell-based", "conditions": "Homo sapiens", "in_short": "(§2)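 MTT colorimetric assay, 72 h exposure to the fumarate salt. Read-out is reduction of MTT to formazan by living cells. IC50 is the concentration that reduces the whole cell population by 50%. Six replicates per condition. Where compounds were not tested on every line, apoptosis-sensitive lines were PC3, MCF-7, LoVo and B16F10, and apoptosis-resistant lines were U373, T98G, A549 and SK-MEL-28.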"}, "B16-F10": {"test_system": "B16-F10", "experiment": "Cytotoxicity against apoptotic-sensitive mouse B16F10 cells assessed as growth inhibition after 72 hrs by MTT-based colorimetric assay", "assay_type": "functional, cell-based", "conditions": "B16-F10, 72 h", "in_short": "as §2"}, "MCF7": {"test_system": "MCF7", "experiment": "Cytotoxicity against apoptotic-sensitive human MCF7 cells assessed as growth inhibition after 72 hrs by MTT-based colorimetric assay", "assay_type": "functional, cell-based", "conditions": "Homo sapiens, MCF7, 72 h", "in_short": "as §2"}, "SK-MEL-28 [9]": {"test_system": "SK-MEL-28", "experiment": "Cytotoxicity against apoptotic-resistant human SK-MEL-28 cells assessed as growth inhibition after 72 hrs by MTT-based colorimetric assay", "assay_type": "functional, cell-based", "conditions": "Homo sapiens, SK-MEL-28, 72 h", "in_short": "as §2"}}, "note": "Activity calls are given as the source filed them. The calls are words filed in the database; no cut-off is given here."}
{"smiles": "C=CCCCCOc1ccccc1-c1cnc(OCCCCC=C)n1C", "values": [{"measurement": "Activity", "setting": "SK-MEL-28 [1]", "result": "inactive"}, {"measurement": "Activity", "setting": "SK-MEL-28 [2]", "result": "Active"}, {"measurement": "Activity", "setting": "Melanoma cell", "result": "Active"}, {"measurement": "Activity", "setting": "T47D", "result": 61.88, "unit": "%"}, {"measurement": "Activity", "setting": "PC-3", "result": 73.54, "unit": "%"}, {"measurement": "Activity", "setting": "SN12C", "result": 91.09, "unit": "%"}, {"measurement": "Activity", "setting": "ACHN", "result": 84.54, "unit": "%"}, {"measurement": "Activity", "setting": "OVCAR-8", "result": 83.91, "unit": "%"}, {"measurement": "Activity", "setting": "IGROV-1", "result": 62.95, "unit": "%"}, {"measurement": "Activity", "setting": "UACC-62", "result": 55.73, "unit": "%"}, {"measurement": "Activity", "setting": "SK-MEL-5", "result": 83.67, "unit": "%"}, {"measurement": "Activity", "setting": "[3]", "result": 66.63, "unit": "%"}, {"measurement": "Activity", "setting": "SK-MEL-28 [4]", "result": 73.36, "unit": "%"}, {"measurement": "Activity", "setting": "SK-MEL-2", "result": 46.08, "unit": "%"}, {"measurement": "Activity", "setting": "M14", "result": 72.63, "unit": "%"}, {"measurement": "Activity", "setting": "Malme-3M", "result": 62.83, "unit": "%"}, {"measurement": "Activity", "setting": "LOX IMVI", "result": 69.06, "unit": "%"}, {"measurement": "Activity", "setting": "SNB-19", "result": 91.08, "unit": "%"}, {"measurement": "Activity", "setting": "SF-268", "result": 79.65, "unit": "%"}, {"measurement": "Activity", "setting": "KM12", "result": 38.37, "unit": "%"}, {"measurement": "Activity", "setting": "HCT-15", "result": 52.21, "unit": "%"}, {"measurement": "Activity", "setting": "HCT-116", "result": 61.02, "unit": "%"}, {"measurement": "Activity", "setting": "HCC 2998", "result": 61.08, "unit": "%"}, {"measurement": "Activity", "setting": "COLO 205", "result": 46.04, "unit": "%"}, {"measurement": "Activity", "setting": "NCI-H460", "result": 55.6, "unit": "%"}, {"measurement": "Activity", "setting": "NCI-H322M", "result": 71.99, "unit": "%"}, {"measurement": "Activity", "setting": "NCI-H23", "result": 76.02, "unit": "%"}, {"measurement": "Activity", "setting": "NCI-H226", "result": 92.21, "unit": "%"}, {"measurement": "Activity", "setting": "HOP-92", "result": 75.18, "unit": "%"}, {"measurement": "Activity", "setting": "A549", "result": 50.25, "unit": "%"}, {"measurement": "Activity", "setting": "MOLT-4", "result": 91.38, "unit": "%"}, {"measurement": "Activity", "setting": "SK-MEL-28 [5]", "result": "inactive"}, {"measurement": "Activity", "setting": "SK-MEL-28 [6]", "result": "Active"}, {"measurement": "Activity", "setting": "SK-MEL-28 [7]", "result": "inactive"}, {"measurement": "IC50", "setting": "[8]", "result": 22, "unit": "µM"}, {"measurement": "IC50", "setting": "B16-F10", "result": 7, "unit": "µM"}, {"measurement": "IC50", "setting": "MCF7", "result": 5, "unit": "µM"}, {"measurement": "IC50", "setting": "SK-MEL-28 [9]", "result": 5, "unit": "µM"}]}
